Shown are actives, neighbours in structure and some others; about 1.8% of the full set was active somewhere.
M5 PAM – CHRM5 positive allosteric modulation; AID 624038; CHO-K1 hM5, Fluo-8 calcium, ACh EC20 PAM; 0% = ACh EC20, 100% = ACh EC100; actives 0.3% (n = 360,000); activation, % at 3 µM; P08912;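 active = activation above the run cutoff, the mean activation of all test compounds plus 3 SD, cut at about 18% in these data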
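System – CHO-K1 hM5 cells · Compound – 3 µM, single dose · Incubation – compound preincubation 140 s before EC20 acetylcholine addition · Technique – Fluo-8 calcium fluorescence · Measure – Max/basal fluorescence ratio as % of EC20–EC100 ACh window · Benchmarks – low control EC20 acetylcholine (0%), high control EC100 acetylcholine (100%) · Replication – singlicate, one well per test compound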
M5 antag – antagonists of human muscarinic M5 receptor (CHRM5). P08912. CHO-hM5 cells, Fluo-8 calcium fluorescence, ACh EC80. inhibition, % at 3 µM. actives 0.59% (n = 360,000). AID 624040;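 active = inhibition above a per-plate cutoff, the mean of that plate's test compounds plus 3 SD, cut at about 27% in these data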
CHRM4 PAM – positive allosteric modulators of human muscarinic M4 receptor | CHO-K1 hM4/Gqi5, Fluo-8 calcium fluorescence, ACh EC20; 0% = ACh EC20, 100% = maximal ACh | activation, % at 3 µM | actives 0.4% (n = 360,000) | P08173;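 active = activation above its plate's cutoff, the mean activation of sample wells plus 3 SD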
Target sequence (P08173 whole entry, looked up): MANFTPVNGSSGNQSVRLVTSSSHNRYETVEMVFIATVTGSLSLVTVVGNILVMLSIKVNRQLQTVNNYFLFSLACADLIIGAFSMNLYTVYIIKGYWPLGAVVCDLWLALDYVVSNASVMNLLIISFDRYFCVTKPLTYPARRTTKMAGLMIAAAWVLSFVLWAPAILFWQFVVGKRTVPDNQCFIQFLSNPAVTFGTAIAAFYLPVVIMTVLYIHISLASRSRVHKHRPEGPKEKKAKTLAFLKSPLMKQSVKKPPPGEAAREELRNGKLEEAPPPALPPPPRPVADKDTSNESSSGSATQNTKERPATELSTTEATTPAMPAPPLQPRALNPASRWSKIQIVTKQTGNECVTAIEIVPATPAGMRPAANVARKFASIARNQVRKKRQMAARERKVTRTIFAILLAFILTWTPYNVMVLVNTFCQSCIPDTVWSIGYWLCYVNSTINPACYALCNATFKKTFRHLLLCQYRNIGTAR
CHRM4 agonist – CHRM4 agonism in calcium assay; P08173; actives 0.14% (n = 360,000); AID 624127; CHO-K1 hM4/Gqi5, Fluo-8 calcium fluorescence; vehicle 0%, full acetylcholine response 100%; activation, % at 3 µM;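 active = activation above the run mean over all test wells plus 3 SD, cut at about 32% in these data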;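 also: peak over basal fluorescence ratio per well then scaled between controls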
CHRM5 agonist – agonists of human muscarinic M5 receptor (CHRM5); P08912; CHO-K1 hM5 cells, Fluo-8 calcium fluorescence; 0% DMSO wells, 100% maximal acetylcholine response; activation, % at 3 µM; actives 0.19% (n = 360,000); AID 624037;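 active = activation above the run's mean over test compounds plus 3 SD, cut at about 23% in these data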;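 also: signal is peak over basal fluorescence ratio across the kinetic read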
M4 antag – antagonists of human muscarinic M4 receptor (CHRM4) | CHO-hM4 cells, ACh EC80, Fluo-8 calcium fluorescence | P08173 | AID 624125 | inhibition, % at 3 µM | actives 0.73% (n = 360,000);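 active = inhibition above its plate's cutoff, the mean inhibition of sample wells plus 3 SD, cut at about 27% in these data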
Large screens that a line does not name were inactive.

c1ccc(Cn2c(Cn3c(-c4cnccn4)nc4ccccc43)nc3ccccc32)cc1	none
Cc1nnsc1C(=O)NC1CCCc2c1cnn2-c1ccccc1F (configuration not stated)	none
COc1ccc(C(=O)C[C@@H]2OC3CCCCC3N2S(=O)(=O)c2ccc(C)cc2)cc1OC (some centres not stated)	none
CNc1nc(Nc2ccc(C(=O)OC)cc2)c2sccc2n1	none
C(=N\c1nc2ccccc2n1CCN1CCCCC1)/c1ccc2c(c1)OCO2	M5 PAM 22.8
CS(=O)(=O)Nc1ccccc1C(=O)NCc1ccccc1Cl	none
O=C(c1ccccc1)c1sc(Nc2ccc3c(c2)OCO3)nc1-c1ccccc1	none
COc1ccc(C(CNC(=O)c2cccc(NS(=O)(=O)c3ccc(C)c(F)c3)c2)N(C)C)cc1 (configuration not stated)	none
CCCSc1nc(NCc2ccco2)c2c3c(sc2n1)COC(C)(C)C3	CHRM4 PAM 43
Cc1cc(C)n2nc(-c3ccc(Br)cc3)cc2n1	CHRM4 PAM 17.9
O=C(Nc1ccccc1-c1nc2ccccc2[nH]1)c1ccc(N2C(=O)CCC2=O)cc1	M5 antag 27.2
C[C@@H]1CCCCO[C@@H](CN(C)S(=O)(=O)c2ccc(Cl)cc2)[C@@H](C)CN([C@H](C)CO)C(=O)c2cc(N(C)C)ccc2O1	CHRM4 PAM 18.1
CCc1cc2c3c(c1)C(C)CC(C)(C)N3C(=O)C2=O (configuration not stated)	CHRM5 agonist 26.1
CSc1ccc(/C=N/NC(=O)CN2CCN(Cc3ccc(Cl)cc3)CC2)cc1	M4 antag 35
Cc1cccc(OCC(=O)Nc2ccc(N3CCN(C(=O)c4ccco4)CC3)cc2)c1	M5 antag 27
COc1cccc(C(C(=O)NC2CCCC2)N(C(=O)c2ccco2)C2CC2)c1OC (configuration not stated)	none
CS(=O)(=O)c1ccc(Cl)c(NC(=O)COC(=O)c2ccc(F)cc2Cl)c1	M5 PAM 18.1
O=C(NNc1ccccc1)Nc1cc(Cl)ccc1Cl	M5 PAM 19.0
CN(c1ccccc1)S(=O)(=O)c1cccc(NC(=O)c2cccc(C#N)c2)c1	M5 antag 32.9
COc1cccc(-n2c(SCC(=O)NCc3ccco3)nnc2-c2c[nH]c3ccccc23)c1	none
CC(C)(C)c1ccc(C(=O)NC(=S)NNC(=O)c2cccs2)cc1	CHRM4 agonist 109, CHRM5 agonist 46
O=C(NCc1cccnc1)c1cc(C2CCCN(S(=O)(=O)c3cccc4cccnc34)C2)on1 (configuration not stated)	none
O=C(NCC1CCCCC1)c1csc([C@@H]2C[C@H](O)[C@@H](CO)O2)n1	none
CN(Cc1cnn(C)c1)C(=O)CC1C(=O)NCCN1Cc1cccc(Oc2ccccc2)c1 (configuration not stated)	M5 antag 32.4
CC1(C(=O)Nc2ccc3c(c2)OCCO3)CSCC(=O)N1Cc1ccco1 (configuration not stated)	none
Cc1cc(C)c(S(=O)(=O)c2ccc(Cl)cc2)c(Cl)n1	none
CC1=[N+](C)c2c(ccc3cccnc23)C1(C)C	M5 antag 37.2, M4 antag 35.2
COc1ccc(NC(=O)CN2c3cccc4cccc(c34)S2(=O)=O)cc1OC	none
CNc1cncc(-c2ccc(C)cc2)n1	none
CC1=CC(=O)C=CC1=Nc1ccc(N(C)C)cc1	none
CC1=C(C(=O)N2CCCCCC2)CC(CC(=O)NC2CCCCC2)C(=O)N1CCC1=CCCCC1 (configuration not stated)	none
O=C(Nc1nc(-c2ccc(F)c(F)c2)cs1)c1cc([N+](=O)[O-])ccc1N1CCOCC1	none
Cc1ccc(S(=O)(=O)N2CCN(C(=O)Cn3nc(C)c([N+](=O)[O-])c3C)CC2)c(C)c1	none
CCN(CC)CCCN(C(=O)c1cccs1)c1nc(-c2ccc(OC)cc2)cs1	none
c1ccc(CCCN2CCOCC2)cc1	CHRM4 PAM 17
CCOC(=O)C1(CCOc2ccccc2)CCN(Cc2ccc(O)cc2)CC1	M5 antag 28.2
Clc1cccc2c1Sc1ccccc1CC2N1CCNCC1 (configuration not stated)	M5 antag 78, M4 antag 68
Cc1ccc(S(=O)(=O)N(C)C)cc1NC(=O)CN1C(=O)NC2(CCCCCC2)C1=O	M5 antag 29.1
CC1=CC2(O)OCCN(CCO)C2=CC1=O (configuration not stated)	M5 antag 28
Cc1ccsc1C(=O)N1CCC1(C)C(=O)NCCC#N (configuration not stated)	none
O=[N+]([O-])c1ccc(C2=NN(c3ccccc3)C(c3ccco3)C2)cc1 (configuration not stated)	M5 antag 77, CHRM4 agonist 41, CHRM5 agonist 214, M4 antag 37
c1ccc(CNc2nc(NCc3cccs3)nc3ccsc23)cc1	M5 antag 41.6, CHRM4 agonist 39.5
COc1cccc(-c2sc3ccccc3c2-c2ccc(OCCN3CCCCC3)cc2)c1	M4 antag 34
O=C1/C(=C/c2ccc3c(c2)OCO3)SC(=S)N1CCC(=O)N(CCO)c1ccccc1	M5 antag 67, CHRM5 agonist 82
COC(=O)c1ccc(NC(=O)CNC(=O)c2sc3ccccc3c2Cl)cc1	CHRM4 PAM 22
N/C(=N\OC(=O)c1cccc([N+](=O)[O-])c1)c1cccnc1	CHRM4 PAM 25.0
COc1ccc(-c2sc3ccccc3c2-c2ccc(OCCN(C)C)cc2)cc1	M4 antag 36
Cc1ccc(N/N=C2\CS(=O)(=O)N(C)c3ccsc32)cc1	none
Cc1cc(C)cc(C(O)c2ncc(-c3ccc(F)cc3)[nH]2)c1 (configuration not stated)	none
NC(=O)CCN1CCN(CCOC2Cc3cc(Cl)ccc3Sc3ccccc32)CC1 (configuration not stated)	M5 antag 28
c1ccc(C2(CN3CCNC[C@H]3Cc3cccc4ccccc34)CC2)cc1	CHRM4 PAM 29
Nc1nonc1C(=O)NCCNCc1ccccc1OCc1ccccc1F	none

Bioassay records as filed in PubChem BioAssay.
